Converted amounts (≈) assume the structure as drawn.
Legend:
[1] = test system: Cutibacterium acnes; assay: Antibacterial activity against drug-resistant Propionibacterium acnes OK8/97 after 48 hrs by broth microdilution method; assay type: functional
Procedure, shortened: (§1)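 Broth microdilution MIC in Wilkins-Chalgren broth without lysed horse blood, following CLSI anaerobe guidelines. Plates were held in anaerobic jars with atmosphere generators (O2 <0.1% by 2.5 h, CO2 >15% by 24 h) at 35 to 37°C for 48 h. Growth was read with an illuminated plate reader and magnifying mirror.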

[2] = test system: Cutibacterium acnes; assay: Antibacterial activity against drug-resistant Propionibacterium acnes SW101CDA after 48 hrs by broth microdilution method; assay type: functional; procedure, shortened: as §1
[3] = test system: Cutibacterium acnes; assay: Antibacterial activity against drug-resistant Propionibacterium acnes SW11 after 48 hrs by broth microdilution method; assay type: functional; procedure, shortened: as §1
[4] = test system: Cutibacterium acnes; assay: Antibacterial activity against drug-resistant Propionibacterium acnes P429:1 (BC) after 48 hrs by broth microdilution method; assay type: functional; procedure, shortened: as §1
[5] = test system: Streptococcus pyogenes; assay: Antibacterial activity against Streptococcus pyogenes after 20 to 24 hrs by broth microdilution method
[6] = Antibacterial activity against Streptococcus dysgalactiae subsp. dysgalactiae after 48 hrs by broth microdilution method; assay type: functional
[7] = test system: Staphylococcus aureus; assay: Antibacterial activity against methicillin-susceptible Staphylococcus aureus after 48 hrs by broth microdilution method; assay type: functional
[8] = test system: Cutibacterium acnes; assay: Antibacterial activity against drug-resistant Propionibacterium acnes P429:1 (SC) after 48 hrs by broth microdilution method; assay type: functional; procedure, shortened: as §1
[9] = test system: Cutibacterium acnes; assay: Antibacterial activity against drug-resistant Propionibacterium acnes SW3CD after 72 hrs; assay type: functional
Procedure, shortened: (§2)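 MBC for P. acnes followed MIC assays by standard methodology. Samples were plated on Wilkins-Chalgren agar, incubated anaerobically in GENbox jars at 35 to 37°C, and examined for growth after 72 h.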

[10] = test system: Cutibacterium acnes; assay: Antibacterial activity against drug-resistant Propionibacterium acnes EG3NS after 48 hrs by broth microdilution method; assay type: functional; procedure, shortened: as §1
[11] = test system: Cutibacterium acnes; assay: Antibacterial activity against drug-resistant Propionibacterium acnes GE46EB after 48 hrs by broth microdilution method; assay type: functional; procedure, shortened: as §1
[12] = test system: Cutibacterium acnes; assay: Antibacterial activity against drug-resistant Propionibacterium acnes EG13NS after 48 hrs by broth microdilution method; assay type: functional; procedure, shortened: as §1
[13] = test system: Cutibacterium acnes; assay: Antibacterial activity against drug-resistant Propionibacterium acnes P322:2 after 48 hrs by broth microdilution method; assay type: functional; procedure, shortened: as §1
[14] = test system: Corynebacterium amycolatum; assay: Antibacterial activity against Corynebacterium amycolatum after 48 hrs by broth microdilution method; assay type: functional
Procedure, shortened: (§3)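 Broth microdilution per CLSI in cation-adjusted Mueller-Hinton broth supplemented with 0.5% (vol/vol) Tween 80. Plates incubated at 35°C in ambient air for 44 to 48 h, then read visually. MICs in μg/ml; a geometric mean MIC was calculated across the corynebacterial strains.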

[15] = test system: Cutibacterium acnes; assay: Antibacterial activity against drug-resistant Propionibacterium acnes GE4E after 72 hrs; assay type: functional; procedure, shortened: as §2
[16] = test system: Cutibacterium acnes; assay: Antibacterial activity against drug-resistant Propionibacterium acnes GE4E after 48 hrs by broth microdilution method; assay type: functional; procedure, shortened: as §1
[17] = test system: Cutibacterium acnes; assay: Antibacterial activity against drug-resistant Propionibacterium acnes EG7NS after 72 hrs; assay type: functional; procedure, shortened: as §2
[18] = test system: Cutibacterium acnes; assay: Antibacterial activity against drug-resistant Propionibacterium acnes SW54EA after 48 hrs by broth microdilution method; assay type: functional; procedure, shortened: as §1
[19] = test system: Staphylococcus epidermidis; assay: Antibacterial activity against Staphylococcus epidermidis after 48 hrs by broth microdilution method; assay type: functional
[20] = test system: Staphylococcus aureus; assay: Antibacterial activity against borderline oxacillin-resistant Staphylococcus aureus after 20 to 24 hrs by broth microdilution method
[21] = test system: Cutibacterium acnes; assay: Antibacterial activity against drug-resistant Propionibacterium acnes P95 after 72 hrs; assay type: functional; procedure, shortened: as §2
[22] = test system: Cutibacterium acnes; assay: Antibacterial activity against drug-resistant Propionibacterium acnes SW3CD after 48 hrs by broth microdilution method; assay type: functional; procedure, shortened: as §1
[23] = test system: Cutibacterium acnes; assay: MBC/MIC ratio of Propionibacterium acnes EG7NS; assay type: functional
Procedure, shortened: (§4)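 MIC by CLSI broth microdilution in Wilkins-Chalgren broth in anaerobic jars (O2 <0.1%, CO2 >15%), read after 48 h at 35–37°C on an illuminated plate reader. For MBC, samples were plated onto Wilkins-Chalgren agar and incubated anaerobically for 72 h at 35–37°C before growth was scored.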

[24] = test system: Cutibacterium acnes; assay: MBC/MIC ratio of Propionibacterium acnes GE4E; assay type: functional; procedure, shortened: as §4
[25] = test system: Corynebacterium diphtheriae; assay: Antibacterial activity against Corynebacterium diphtheriae after 48 hrs by broth microdilution method; assay type: functional; procedure, shortened: as §3
[26] = test system: Cutibacterium acnes; assay: MBC/MIC ratio of Propionibacterium acnes SW101T; assay type: functional; procedure, shortened: as §4
[27] = test system: Corynebacterium minutissimum; assay: Antibacterial activity against Corynebacterium minutissimum after 48 hrs by broth microdilution method; assay type: functional; procedure, shortened: as §3
[28] = test system: Staphylococcus aureus; assay: Antibacterial activity against methicillin-resistant Staphylococcus aureus after 20 to 24 hrs by broth microdilution method
[29] = test system: Cutibacterium acnes; assay: Antibacterial activity against drug-resistant Propionibacterium acnes P:413 after 48 hrs by broth microdilution method; assay type: functional; procedure, shortened: as §1
[30] = test system: Cutibacterium acnes; assay: Antibacterial activity against drug-resistant Propionibacterium acnes P401:5 after 48 hrs by broth microdilution method; assay type: functional; procedure, shortened: as §1
[31] = test system: Corynebacterium jeikeium; assay: Antibacterial activity against Corynebacterium jeikeium after 48 hrs by broth microdilution method; assay type: functional; procedure, shortened: as §3
[32] = test system: Cutibacterium acnes; assay: Antibacterial activity against drug-resistant Propionibacterium acnes P95 after 48 hrs by broth microdilution method; assay type: functional; procedure, shortened: as §1
[33] = test system: Cutibacterium acnes; assay: Antibacterial activity against drug-resistant Propionibacterium acnes SP64E after 48 hrs by broth microdilution method; assay type: functional; procedure, shortened: as §1
[34] = test system: Cutibacterium acnes; assay: MBC/MIC ratio of Propionibacterium acnes SW3CD; assay type: functional; procedure, shortened: as §4
[35] = test system: Propionibacterium granulosum; assay: Antibacterial activity against drug-resistant Propionibacterium granulosum QK6/92 after 48 hrs by broth microdilution method
[36] = test system: Cutibacterium acnes; assay: Antibacterial activity against drug-resistant Propionibacterium acnes SW26 after 48 hrs by broth microdilution method; assay type: functional; procedure, shortened: as §1
[37] = test system: Cutibacterium acnes; assay: Antibacterial activity against drug-resistant Propionibacterium acnes SW101T after 48 hrs by broth microdilution method; assay type: functional; procedure, shortened: as §1
[38] = test system: Cutibacterium acnes; assay: Antibacterial activity against drug-resistant Propionibacterium acnes D-04/97 after 48 hrs by broth microdilution method; assay type: functional; procedure, shortened: as §1
[39] = test system: Cutibacterium acnes; assay: Antibacterial activity against drug-resistant Propionibacterium acnes SW101T after 72 hrs; assay type: functional; procedure, shortened: as §2
[40] = test system: Cutibacterium acnes; assay: Antibacterial activity against drug-resistant Propionibacterium acnes SW10 after 48 hrs by broth microdilution method; assay type: functional; procedure, shortened: as §1
[41] = test system: Cutibacterium acnes; assay: Antibacterial activity against drug-resistant Propionibacterium acnes SW16 after 48 hrs by broth microdilution method; assay type: functional; procedure, shortened: as §1
[42] = test system: Streptococcus equi subsp. zooepidemicus; assay: Antibacterial activity against Streptococcus equi subsp. zooepidemicus after 48 hrs by broth microdilution method; assay type: functional
[43] = test system: Propionibacterium granulosum; assay: Antibacterial activity against drug-resistant Propionibacterium granulosum NCTC-11865 after 48 hrs by broth microdilution method; assay type: functional; conditions: Cutibacterium granulosum, NCTC-11865, 48 h; procedure, shortened: as §1
[44] = test system: Cutibacterium acnes; assay: Antibacterial activity against drug-resistant Propionibacterium acnes P425:1 after 48 hrs by broth microdilution method; assay type: functional; procedure, shortened: as §1
[45] = test system: Cutibacterium acnes; assay: MBC/MIC ratio of Propionibacterium acnes P95; assay type: functional; procedure, shortened: as §4
[46] = test system: Cutibacterium acnes; assay: Antibacterial activity against drug-resistant Propionibacterium acnes FG7E after 48 hrs by broth microdilution method; assay type: functional; procedure, shortened: as §1
[47] = test system: Cutibacterium acnes; assay: Antibacterial activity against drug-resistant Propionibacterium acnes EG7NS after 48 hrs by broth microdilution method; assay type: functional; procedure, shortened: as §1
[48] = test system: Cutibacterium acnes; assay: Antibacterial activity against drug-resistant Propionibacterium acnes SW17 after 48 hrs by broth microdilution method; assay type: functional; procedure, shortened: as §1

In the case of `CN(C)[C@@H]1C(O)=C(C(N)=O)C(=O)[C@@]2(O)C(O)=C3C(=O)c4c(O)cccc4[C@@](C)(O)[C@H]3C[C@@H]12` [TETRACYCLINE], the MIC [1] is reported as 0.5 µg/mL (≈ 1.13 µM), the MIC [2] is reported as no more than 0.06 µg/mL and the MIC [3] is reported as 2 µg/mL (≈ 4.5 µM). The MIC [4] was 1 µg/mL (≈ 2.25 µM), the MIC [5] was 3.25 µg/mL (≈ 7.31 µM) and the MIC [6] was 4.58 µg/mL (≈ 10.3 µM). For the same molecule, the MIC [7] was 3.17 µg/mL (≈ 7.13 µM), the MIC [8] was no less than 32 µg/mL and the MBC [9] was greater than 32 µg/mL. The MIC [10] was 0.5 µg/mL (≈ 1.13 µM), the MIC [11] was 1 µg/mL (≈ 2.25 µM) and the MIC [12] was 1 µg/mL (≈ 2.25 µM). It also gave an MIC [13] of 32 µg/mL (≈ 72 µM), an MIC [14] of 5.16 µg/mL (≈ 11.6 µM) and an MBC [15] greater than 32 µg/mL. The MIC [16] was 2 µg/mL (≈ 4.5 µM), the MBC [17] was greater than 32 µg/mL and the MIC [18] was 0.5 µg/mL (≈ 1.13 µM). The MIC [19] was 7.55 µg/mL (≈ 17 µM), the MIC [20] was 3.17 µg/mL (≈ 7.13 µM) and the MBC [21] was 32 µg/mL (≈ 72 µM). The MIC [22] was 1 µg/mL (≈ 2.25 µM), the Ratio [23] was “>=533” and the Ratio [24] was greater than 16. The MIC [25] was 5.16 µg/mL (≈ 11.6 µM), the Ratio [26] was greater than 1 and the MIC [27] was 5.16 µg/mL (≈ 11.6 µM). For the same molecule, the MIC [28] was 3.17 µg/mL (≈ 7.13 µM), the MIC [29] was 16 µg/mL (≈ 36 µM) and the MIC [30] was 32 µg/mL (≈ 72 µM). It also gave an MIC [31] of 5.16 µg/mL (≈ 11.6 µM), an MIC [32] of 0.5 µg/mL (≈ 1.13 µM) and an MIC [33] of 1 µg/mL (≈ 2.25 µM). It also gave a Ratio [34] greater than 32, an MIC [35] of 1 µg/mL (≈ 2.25 µM) and an MIC [36] of 0.5 µg/mL (≈ 1.13 µM). The MIC [37] was 32 µg/mL (≈ 72 µM), the MIC [38] was 1 µg/mL (≈ 2.25 µM) and the MBC [39] was greater than 32 µg/mL. The MIC [40] was 0.5 µg/mL (≈ 1.13 µM), the MIC [41] was 0.25 µg/mL (≈ 0.563 µM) and the MIC [42] was 8 µg/mL (≈ 18 µM). It also gave an MIC [43] of 0.5 µg/mL (≈ 1.13 µM), an MIC [44] of 16 µg/mL (≈ 36 µM) and a Ratio [45] greater than 64. The MIC [46] was 32 µg/mL (≈ 72 µM), the MIC [47] was no more than 0.06 µg/mL and the MIC [48] was 0.25 µg/mL (≈ 0.563 µM).

From ChEMBL document CHEMBL1143835, “Antipropionibacterial activity of BAL19403, a novel macrolide antibiotic” (2007)
